Drawing on ChEMBL document CHEMBL1131058, “Studies on quinazolines and 1,2,4-benzothiadiazine 1,1-dioxides. 8.1, 2 synthesis and pharmacological evaluation of tricyclic fused quinazolines and 1,2,4-benzothiadiazine 1,1-dioxides as potential alpha1-adrenoceptor antagonists” (J Med Chem, 1998), this text covers Ki for six molecules.

Where only a bound is given, the exact number is not on record here.

The target in this assay is T1, Adrenergic receptor alpha-2 (Rattus norvegicus, UniProt P22086+P19328+P22909).
T1 sequence (P22086 whole entry): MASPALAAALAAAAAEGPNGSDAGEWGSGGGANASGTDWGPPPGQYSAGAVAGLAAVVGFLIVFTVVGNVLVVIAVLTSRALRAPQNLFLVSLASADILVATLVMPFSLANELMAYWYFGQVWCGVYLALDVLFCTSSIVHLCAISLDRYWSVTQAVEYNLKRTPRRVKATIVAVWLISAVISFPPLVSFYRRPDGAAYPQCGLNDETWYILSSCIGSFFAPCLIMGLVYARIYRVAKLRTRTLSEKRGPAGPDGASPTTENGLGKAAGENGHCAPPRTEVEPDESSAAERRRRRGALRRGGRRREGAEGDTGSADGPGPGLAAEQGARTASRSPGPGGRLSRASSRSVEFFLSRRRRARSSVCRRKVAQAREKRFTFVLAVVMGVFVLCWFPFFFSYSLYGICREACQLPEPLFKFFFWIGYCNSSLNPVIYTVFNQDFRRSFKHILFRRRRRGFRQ
T1 sequence (P19328 whole entry): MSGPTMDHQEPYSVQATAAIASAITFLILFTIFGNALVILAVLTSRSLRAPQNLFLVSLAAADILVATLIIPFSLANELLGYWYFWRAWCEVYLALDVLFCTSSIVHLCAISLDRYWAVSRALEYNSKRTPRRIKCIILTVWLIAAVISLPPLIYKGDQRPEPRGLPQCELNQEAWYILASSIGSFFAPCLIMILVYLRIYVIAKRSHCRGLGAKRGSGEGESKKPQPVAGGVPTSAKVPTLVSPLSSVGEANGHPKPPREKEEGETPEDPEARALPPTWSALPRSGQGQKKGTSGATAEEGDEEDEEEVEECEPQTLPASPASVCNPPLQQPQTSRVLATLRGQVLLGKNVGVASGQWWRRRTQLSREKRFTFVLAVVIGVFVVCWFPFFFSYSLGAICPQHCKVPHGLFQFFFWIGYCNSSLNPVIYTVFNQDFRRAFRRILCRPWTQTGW
T1 sequence (P22909 whole entry): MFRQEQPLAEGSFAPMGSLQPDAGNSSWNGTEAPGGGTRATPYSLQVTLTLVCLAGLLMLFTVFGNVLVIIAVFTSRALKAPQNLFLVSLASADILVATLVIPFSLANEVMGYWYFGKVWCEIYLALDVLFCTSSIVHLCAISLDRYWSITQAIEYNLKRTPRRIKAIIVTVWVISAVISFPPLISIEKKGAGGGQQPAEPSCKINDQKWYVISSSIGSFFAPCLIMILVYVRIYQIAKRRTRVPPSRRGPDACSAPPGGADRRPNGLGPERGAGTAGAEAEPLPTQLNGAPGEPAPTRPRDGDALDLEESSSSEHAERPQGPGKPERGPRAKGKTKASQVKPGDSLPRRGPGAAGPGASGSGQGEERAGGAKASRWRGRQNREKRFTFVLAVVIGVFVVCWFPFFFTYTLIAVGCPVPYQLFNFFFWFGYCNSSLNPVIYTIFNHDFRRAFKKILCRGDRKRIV
Nature of the assay: Displacement of clonidine from Alpha-2 adrenergic receptor of rat cortical membranes. The assay is classed as cell membranes, Membrane. The method, boiled down:
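α2 competition binding run in triplicate with 1 nM [³H]clonidine plus 10 mM MgCl₂ in Tris pH 7.4, 30 min at room temperature. Test compounds at 1-100 µM. Nonspecific binding defined with 10 µM clonidine. Membranes collected on GF/B filters and washed twice with cold Tris. Protein 300-400 µg per assay. Ki given as mean ± SEM of 3-6 experiments.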
As usually defined, the Ki is a measure of affinity in units of concentration, obtained from inhibition or displacement. Turning to `COc1ccccc1N1CCN(C[C@@H]2CN=C3c4ccccc4NC(=O)N32)CC1`, the Ki is over 10 µM.

For the molecule `COc1ccccc1N1CCN(CC2CN3C(=O)Nc4ccccc4C3=N2)CC1` (stereo unspecified), the Ki stood at 0.23 µM. Molecule `COc1ccccc1N1CCN(C[C@H]2CN=C3c4ccccc4NC(=O)N32)CC1` had a Ki of 0.183 µM. Next, `COc1ccccc1N1CCN(C[C@H]2CN=C3c4ccccc4N=C(SC)N32)CC1`: 3.5 µM; `COc1ccccc1N1CCN(CC2CN=C3c4ccccc4N=C(SC)N32)CC1` (stereo unspecified): 0.97 µM; `COc1ccccc1N1CCN(C[C@@H]2CN=C3c4ccccc4N=C(SC)N32)CC1`: 9 µM.
